Active and inactive are the calls of the source. The rule behind the calls is not given here.

The results in this text go back to ChEMBL document CHEMBL4038302, “Fibroblast Activation Protein α Activated Tripeptide Bufadienolide Antitumor Prodrug with Reduced Cardiotoxicity” (J Med Chem, 2017).

Data set [1] is described as follows: Cytotoxicity in BMSC (unknown origin) assessed as cell viability at 1000 nmol/L after 72 hrs by MTT assay. Particulars: unidentified, 1 µM. In kind it is cell-based.
The next data set concerns MDA-MB-435. The data set is described as follows: Antiproliferative activity against wild type human MDA-MB-435 cells expressing FAP-alpha incubated for 48 hrs by MTT assay. The data set is classed as functional, cell-based. Particulars: MDA-MB-435, 48 h. The procedure, abridged: (§1)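 Cells grown in DMEM with 10% FBS and 1% penicillin-streptomycin at 37 °C, 5% CO2; 10% heat-inactivated FBS used during cytotoxicity testing to exclude serum FAP activity. Viability read by MTT; IC50 as mean ± SEM of at least three independent experiments. Transfected lines were made from MDA-MB-231 with human FAPα plasmid or empty pCMV6-Entry vector and checked by Western blot at 48 h.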
A general note: Tetrazolium dyes change colour on reduction, which living cells bring about.

Another data set relates to MCF7. Nature of the data set: Antiproliferative activity against FAP-alpha deficient human MCF7 cells incubated for 48 hrs by MTT assay. In kind it is functional, cell-based. Particulars: MCF7, 48 h. Put shortly: as §1
Data set [2] relates to MDA-MB-231. The data set is described as follows: Antiproliferative activity against FAP-alpha deficient human MDA-MB-231 cells incubated for 48 hrs by MTT assay. The data set is classed as functional, cell-based. The settings on record: MDA-MB-231, 48 h. Put shortly:
as §1

In data set [3] the test system is MDA-MB-231. The data set is described as follows: Antiproliferative activity against human MDA-MB-231 cells assessed as decrease in cell viability at 62.5 to 500 nmol/L after 72 hrs by MTT assay. In kind it is functional, cell-based.
The test system of data set [4] is MDA-MB-231. Nature of the data set: Antiproliferative activity against human MDA-MB-231 cells transfected with pCMV6 incubated for 48 hrs by MTT assay. In kind it is functional, cell-based. Particulars: MDA-MB-231, 48 h. Put shortly:
as §1

The subject of data set [5] is MDA-MB-231. Nature of the data set: Antiproliferative activity against human MDA-MB-231 cells transfected with human FAP-alpha incubated for 48 hrs by MTT assay. The data set is classed as functional, cell-based. The settings on record: MDA-MB-231, 48 h. The procedure, abridged:
as §1

Data set [6] has as its system [H][C@]12CC[C@@]3([H])[C@@]4(O)CC[C@H](c5ccc(=O)oc5)[C@@]4(C)C(=O)[C@@H](O)[C@]3([H])[C@@]1(C)CC[C@H](OC(=O)[C@H](C)NC(=O)[C@@H]1CCCN1C(=O)CNC(=O)OCc1ccccc1)C2. The data set is described as follows: Prodrug activation assessed as recombinant human FAP-alpha mediated (S)-((3S,5R,8R,9S,10S,11S,13R,14S,17R)-11,14-dihydroxy-10,13-dimethyl-12-oxo-17-(2-oxo-2H-pyran-5-yl)hexadecahydro-1H-cyclopenta[a]phenanthren-3-yl) 2-aminopropanoate formation by measuring concentration of test compound gives half-maximal activity after 90 mins by UPLC-MS/MS analysis. Put shortly:
(§2)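 Prodrug at 0.625–40 μmol/L incubated with rhFAPα at 0.45 μg/mL and internal standard in 0.2 mL PBS, pH 7.4, at 37 °C for 90 min. Quenched with MeCN and spun at 18 000g for 15 min; product measured by UPLC-MS/MS. S50 and Vmax fitted with an allosteric sigmoidal model; CLint = Vmax/S50. Three independent experiments.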

For data set [7], the system named is [H][C@]12CC[C@@]3([H])[C@@]4(O)CC[C@H](c5ccc(=O)oc5)[C@@]4(C)C(=O)[C@@H](O)[C@]3([H])[C@@]1(C)CC[C@H](OC(=O)[C@@H](NC(=O)[C@@H]1CCCN1C(=O)CNC(=O)OCc1ccccc1)C(C)C)C2. Nature of the data set: Prodrug activation assessed as recombinant human FAP-alpha mediated (S)-((3S,5R,8R,9S,10S,11S,13R,14S,17R)-11,14-dihydroxy-10,13-dimethyl-12-oxo-17-(2-oxo-2H-pyran-5-yl)hexadecahydro-1H-cyclopenta[a]phenanthren-3-yl) 2-amino-3-methylbutanoate formation by measuring concentration of test compound gives half-maximal activity after 90 mins by UPLC-MS/MS analysis. The procedure, abridged:
as §2

In data set [8] the test system is [H][C@]12CC[C@@]3([H])[C@@]4(O)CC[C@H](c5ccc(=O)oc5)[C@@]4(C)C(=O)[C@@H](O)[C@]3([H])[C@@]1(C)CC[C@H](OC(=O)[C@H](Cc1c[nH]c3ccccc13)NC(=O)[C@@H]1CCCN1C(=O)CNC(=O)OCc1ccccc1)C2. The data set is described as follows: Prodrug activation assessed as recombinant human FAP-alpha mediated (S)-((3S,5R,8R,9S,10S,11S,13R,14S,17R)-11,14-dihydroxy-10,13-dimethyl-12-oxo-17-(2-oxo-2H-pyran-5-yl)hexadecahydro-1H-cyclopenta[a]phenanthren-3-yl) 2-amino-3-(1H-indol-3-yl)propanoate formation by measuring concentration of test compound gives half-maximal activity after 90 mins by UPLC-MS/MS analysis. Put shortly: as §2

For data set [9], the system named is [H][C@]12CC[C@@]3([H])[C@@]4(O)CC[C@H](c5ccc(=O)oc5)[C@@]4(C)C(=O)[C@@H](O)[C@]3([H])[C@@]1(C)CC[C@H](OC(=O)Cc1ccc(NC(=O)[C@@H]3CCCN3C(=O)CNC(=O)OCc3ccccc3)cc1)C2. Nature of the data set: Prodrug activation assessed as recombinant human FAP-alpha mediated 5-((3S,5R,8R,9S,10S,11S,13R,14S,17R)-3-(2-(4-aminophenyl)acetyl)-11,14-dihydroxy-10,13-dimethyl-12-oxohexadecahydro-1H-cyclopenta[a]phenanthren-17-yl)-2H-pyran-2-one formation by measuring concentration of test compound gives half-maximal activity after 90 mins by UPLC-MS/MS analysis. Put shortly:
as §2

For another data set, the target named is T1, Prolyl endopeptidase FAP (Homo sapiens, UniProt Q12884).
T1 sequence (Q12884 whole entry): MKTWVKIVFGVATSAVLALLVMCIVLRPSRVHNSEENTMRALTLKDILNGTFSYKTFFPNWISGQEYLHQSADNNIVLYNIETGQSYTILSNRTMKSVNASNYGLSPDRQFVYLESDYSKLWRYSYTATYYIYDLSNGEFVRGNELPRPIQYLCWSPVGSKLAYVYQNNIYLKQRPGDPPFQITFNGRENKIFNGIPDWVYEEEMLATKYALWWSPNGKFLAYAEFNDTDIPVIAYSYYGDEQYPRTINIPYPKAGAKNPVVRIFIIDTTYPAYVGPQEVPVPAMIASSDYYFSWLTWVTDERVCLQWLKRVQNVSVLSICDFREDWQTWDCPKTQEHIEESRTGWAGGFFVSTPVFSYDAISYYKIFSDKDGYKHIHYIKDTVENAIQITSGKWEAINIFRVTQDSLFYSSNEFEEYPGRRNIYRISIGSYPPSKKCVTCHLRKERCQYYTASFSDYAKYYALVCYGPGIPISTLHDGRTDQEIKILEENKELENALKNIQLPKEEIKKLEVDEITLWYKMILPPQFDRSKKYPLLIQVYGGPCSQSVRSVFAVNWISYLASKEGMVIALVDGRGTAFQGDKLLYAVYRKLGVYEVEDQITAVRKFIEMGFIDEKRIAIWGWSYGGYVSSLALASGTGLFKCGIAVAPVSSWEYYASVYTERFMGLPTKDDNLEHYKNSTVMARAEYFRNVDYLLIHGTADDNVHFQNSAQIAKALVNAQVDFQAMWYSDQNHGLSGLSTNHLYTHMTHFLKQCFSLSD
The data set is described as follows: Prodrug activation assessed as recombinant human FAP-alpha mediated (S)-((3S,5R,8R,9S,10S,11S,13R,14S,17R)-11,14-dihydroxy-10,13-dimethyl-12-oxo-17-(2-oxo-2H-pyran-5-yl)hexadecahydro-1H-cyclopenta[a]phenanthren-3-yl) 2-aminopropanoate formation […] after 90 mins by UPLC-MS/MS analysis. The settings on record: 1.5 h. Put shortly:
as §2

As usually defined, the IC50 is the concentration at which inhibition is half-maximal. Higher therefore signals weaker potency in that assay. `C[C@]12CC[C@H](OC(=O)[C@@H](N)Cc3c[nH]c4ccccc34)C[C@H]1CC[C@@H]1[C@@H]2[C@H](O)C(=O)[C@]2(C)[C@@H](c3ccc(=O)oc3)CC[C@]12O`: the Activity entry in [1] is listed as “Non-Toxic”. The 50% inhibitory concentration (IC50) in the data set on MDA-MB-435 came out at 10 nM; in the data set on MCF7 it was 1.06 nM; in the data set with MDA-MB-231 [2], 4.81 nM; with MDA-MB-231 [4] it was 5.19 nM; in the data set on MDA-MB-231 [5], 7.19 nM. In addition, in the data set on MDA-MB-231 [3], the outcome was Active.
For orientation: Vmax means the rate approached at saturating substrate. As for Prolyl endopeptidase FAP (Homo sapiens), the K0.5 turned out to be 21.3 µM in [6], 34.5 µM in data set [7], 10.4 µM in data set [8] and 3.68 µM in data set [9]. For the same compound, the maximal velocity (Vmax) was determined as 0.494 µmol/min/mg in [6], 0.044 µmol/min/mg in data set [7], 0.682 µmol/min/mg in data set [8] and 0.026 µmol/min/mg in data set [9].
In the case of `C[C@H](NC(=O)[C@@H]1CCCN1C(=O)CNC(=O)OCc1ccccc1)C(=O)O[C@H]1CC[C@@]2(C)[C@H](CC[C@@H]3[C@@H]2[C@H](O)C(=O)[C@]2(C)[C@@H](c4ccc(=O)oc4)CC[C@]32O)C1`, the CL on Prolyl endopeptidase FAP stood at 23240 µL/min/mg.
